Measured values as given in publication PMC11019407 (RSC Advances, 2024).
≈ marks a conversion by molar mass, not a printed value.

Key:
[1] = tested on: C. albicans, T. mentagrophytes, T. rubrum, and M. gypseum; assay: Antifungal activity, paper disk diffusion, statements over all fungi; type: cell-based; conditions: all fungus
Procedure, shortened: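 Fungi (C. albicans, T. mentagrophytes, T. rubrum, M. gypseum) were swabbed onto Potato Dextrose Agar plates. Inocula were prepared in LB broth for 24 h at 37 °C. 6 mm paper disks were loaded with 30 μL of test compound at 3.125–300 μM. Fluconazole (1 mg mL−1) was the standard.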

[2] = tested on: NO production in RAW264.7 cells; assay: Inhibition of NO production in LPS-stimulated RAW264.7 cells; type: cell-based; conditions: Mus musculus, RAW264.7, read-out: IC50 of NO inhibition
Procedure, shortened: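 RAW 264.7 cells were grown in DMEM with 2 mM L-glutamine, 10 mM HEPES, 1 mM sodium pyruvate and 10% FBS. Cells were seeded at 2 × 10^5 per well and incubated 3 days at 37 °C, 5% CO2. Nitric oxide was quantified with Griess reagent, L-NMMA served as positive control, and IC50 was reported.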

[3] = tested on: E. coli, P. aeruginosa, MRSA, S. faecalis; assay: Antibacterial activity, paper disk diffusion, statements over several bacteria; type: cell-based; conditions: for inhibition in words: printed as E. coli, P. aeruginosa, and MRSA in the antifungal section
Procedure, shortened: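 Bacteria (E. coli, P. aeruginosa, S. faecalis, MRSA) were grown in LB broth for 24 h at 37 °C, then swabbed evenly onto Mueller–Hinton agar. 6 mm paper disks received 30 μL of test compound at 3.125–300 μM. Ampicillin (1 mg mL−1) was the standard.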

α-glucosidase enzyme = α-glucosidase enzyme (Saccharomyces cerevisiae, UniProt P53341); assay: Alpha-glucosidase inhibition; type: biochemical
Chain of α-glucosidase enzyme (P53341 whole entry): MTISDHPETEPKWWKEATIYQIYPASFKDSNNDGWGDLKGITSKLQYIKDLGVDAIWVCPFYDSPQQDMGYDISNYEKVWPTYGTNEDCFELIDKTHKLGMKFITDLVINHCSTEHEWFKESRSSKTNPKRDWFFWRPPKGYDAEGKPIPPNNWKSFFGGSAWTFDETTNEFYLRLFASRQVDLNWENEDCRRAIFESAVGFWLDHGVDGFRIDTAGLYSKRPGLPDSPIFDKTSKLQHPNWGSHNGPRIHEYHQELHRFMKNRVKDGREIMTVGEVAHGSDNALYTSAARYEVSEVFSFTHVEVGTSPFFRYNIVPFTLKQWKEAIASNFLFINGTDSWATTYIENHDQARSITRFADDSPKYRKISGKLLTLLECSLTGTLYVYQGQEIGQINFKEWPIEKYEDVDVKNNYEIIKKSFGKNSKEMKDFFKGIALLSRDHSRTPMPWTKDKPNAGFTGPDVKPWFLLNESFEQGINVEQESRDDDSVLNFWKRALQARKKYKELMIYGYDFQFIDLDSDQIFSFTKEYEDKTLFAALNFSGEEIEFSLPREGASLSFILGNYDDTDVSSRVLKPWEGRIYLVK

| SMILES | IC50 [2] | antifungal inhibition in words [1] | other results |
| --- | --- | --- | --- |
| COC(=O)C1=CO[C@@H](O[C@@H]2O[C@H](CO)[C@@H](O)[C@H](O)[C@H]2O)[C@H]2[C@@H]1[C@H](O)C[C@]2(C)OC(C)=O [Compound 3, barlerin] | – | weak inhibitions or inactive | – |
| O=C(O)c1c[nH]c2ccccc12 [Compound 6, indole-3-carboxylic acid] | – | – | inhibition in words [3]: weak inhibitions or inactive |
| C[C@@H]1CC[C@]2(C(=O)O)CC[C@]3(C)C(=CC[C@@H]4[C@@]5(C)CC[C@H](O)[C@@](C)(CO)[C@@H]5CC[C@]43C)[C@@H]2[C@]1(C)O [Compound 9, rotundic acid] | – | weak inhibitions or inactive | – |
| C[C@@H]1O[C@@H](O[C@@H]2[C@@H](O)[C@H](OCCc3ccc(O)c(O)c3)O[C@H](CO)[C@H]2OC(=O)/C=C/c2ccc(O)c(O)c2)[C@H](O)[C@H](O)[C@H]1O [Compound 12, verbacoside] | – | weak inhibitions or inactive | IC50 (α-glucosidase enzyme): 42.4 µM |
| [H]/N=C(/NC)NCCC[C@H](N)C(=O)O [L-NMMA, reference compound] | 41.3 µM | – | – |
| CC1(C)S[C@@H]2[C@H](NC(=O)[C@H](N)c3ccccc3)C(=O)N2[C@H]1C(=O)O [ampicillin, reference compound] | – | – | MIC ([3]; read-out: MIC values against four bacteria): 3.12 to 6.25 µM (≈ 1.09 to 2.18 µg/mL) |

Continued, in another order:

| IC50 [2] | SMILES | antifungal inhibition in words [1] | other results |
| --- | --- | --- | --- |
| 25.9 ± 3.32 µM | C[C@]1(OC(=O)/C=C/c2ccccc2)C[C@@H](O)[C@]2(O)C=CO[C@@H](O[C@@H]3O[C@H](CO)[C@@H](O)[C@H](O)[C@H]3O)[C@@H]21 [Compound 4, harpagoside] | weak inhibitions or inactive | – |
| 18.2 ± 0.7 µM | C[C@H]1[C@H](C)CC[C@]2(C(=O)O)CC[C@]3(C)C(=CC[C@@H]4[C@@]5(C)CC[C@H](O)C(C)(C)[C@@H]5CC[C@]43C)[C@H]12 [Compound 7, ursolic acid] | – | inhibition in words [3]: weak inhibitions or inactive |
